Experimental data gathered from unrelated publications.
Each line is one published result; the experiments were not run side by side.

Compound	assay	system	setting	solubility
CCOC(=O)c1ccc(N)cc1		PBS	pH 7.4	890 µg/mL
CS(=O)(=O)c1ncn2c(NCc3c(F)ccc4c3CCO4)ncc(-c3ccc(C4CC4)nc3)c12		FaSSIF		26.5 µg/mL
CCOc1nc2nc(C)cc(Nc3ccc(S(F)(F)(F)(F)F)cc3)n2n1	nephelometry	aqueous buffer	pH 6.5	4 to 8 µM
O=C(Nc1c2c(cc3c1CCC3)CCC2)NS(=O)(=O)/C=C/c1nccs1		simulated gastric fluid	24 h, 37 °C, acidic	< 5 µg/mL
COc1cccc2c(NCc3ccccc3)nc(-n3c(=O)oc4ccccc43)nc12		aqueous buffer	pH 5	0.02 µg/mL
Cc1c(F)cccc1NC(=O)Nc1ccc(Cl)c(S(=O)(=O)[C@H]2CCCNC2)c1O		aqueous buffer	4 h, pH 5	6 µg/mL
COc1cccc2c(NCc3ccccc3)nc(N3CCNc4ccccc43)nc12		aqueous buffer	pH 5	28.2 µg/mL
CN1C(C(=O)Nc2ccccn2)=C(O)c2ccccc2S1(=O)=O	shake flask	aqueous buffer	48 h, pH 6.5	7 to 9 µg/mL
Cc1cc(Nc2ccc(S(F)(F)(F)(F)F)cc2)n2nc(C(C)(F)F)nc2n1	nephelometry	aqueous buffer	pH 6.5	30 to 60 µM
COc1ccc(Nc2nc(NCc3ccccc3)c3ccccc3n2)cc1F		aqueous buffer	pH 6.2	0.03 µg/mL
CN1CCN(C2CCN(c3nccc4[nH]c(-c5cc(F)cc(F)c5)nc34)CC2)CC1	shake flask	aqueous buffer	pH 6.5	> 200 µM
N=C(N)NCc1ccc(NC(=O)C23CC(C(=O)Nc4ccc(C5=CCN(C(=N)N)CC5)cc4)(C2)C3)cc1	shake flask	aqueous buffer	pH 7.4	770 µg/mL
O=C(Nc1ccc(S(=O)(=O)N2CCC(Cl)CC2)cc1)c1ccc([N+](=O)[O-])o1		aqueous buffer	pH 7.4	9.7 µM
O=C(Nc1c(F)cccc1C(=O)O)c1ccc(-c2ccccc2)cc1	shake flask	aqueous buffer	24 h, pH 6.5, 25 °C	80 µM
Cc1cc(F)cc(Nc2nc(NCc3ccccc3)c3ccccc3n2)c1		aqueous buffer	pH 5	0.05 µg/mL
CC#Cc1cncc(-c2ccc3c(c2)[C@@]2(N=C(C)C(N)=N2)[C@]2(CC[C@H](OC)CC2)C3)c1		simulated gastric fluid	25 °C, acidic	> 10000 µg/mL
CS(=O)(=O)N1CCN(Cc2cc3nc(-c4cccc5[nH]ncc45)nc(N4CCOCC4)c3s2)CC1		FeSSIF		6 µg/mL
CC[C@H](C)[C@H](NC(=O)[C@H](CCCNC(=N)N)NC(=O)[C@H](CCC(=O)O)NC(C)=O)C(=O)N[C@H]1CSSC[C@@H](C(=O)N[C@H](C(N)=O)[C@@H](C)O)NC(=O)[C@H](CCCNC(=N)N)NC(=O)[C@H](Cc2c[nH]cn2)NC(=O)[C@H](C)NC(=O)CNC(=O)[C@H](Cc2c[nH]c3ccccc23)NC(=O)[C@H](CC(=O)O)NC(=O)[C@H](CCC(N)=O)NC(=O)[C@H](Cc2c[nH]c3ccccc23)NC(=O)[C@H](C(C)C)NC1=O		PBS	pH 7.4	4290 µg/mL
O=C(c1ccccn1)N(Cc1cccs1)C1(C(=O)NC2CCCCC2)CCCCC1		aqueous buffer	pH 6.2	6.6 µg/mL
CCn1c(-c2nc3ccc(C(=O)N4CCCC(N)C4)cc3n2C)cc2ccccc21 (centres unmarked)		aqueous buffer		243 µM
CCOc1ccc2cc(-c3nn(C4CCCCC4)c(N)c3C(N)=O)cnc2c1		PBS	pH 6.5, 25 °C	34.3 µM
COc1cc(C(=O)O)cc(OC)c1O		water	72 h, 25 °C	7400 µM
COC(=O)C1=C(C)NC(C)=C(C(=O)OCCN(C)Cc2ccccc2)C1c1cccc([N+](=O)[O-])c1 (centres unmarked)		FaSSIF	24 h, pH 7.4, 37 °C	227 µg/mL
CCCOC(=O)c1ccc(N)cc1		PBS	pH 7.4	749 µg/mL

Compound	assay	system	setting	solubility
CS(=O)(=O)c1ccc2c(c1)nc(C1CCNCC1)n2Cc1ccccc1.Cl	shake flask	aqueous buffer	20 h, pH 6.5, 25 °C	200 µM
COc1c(Cl)cccc1Nc1nc(NCc2ccccc2)c2ccccc2n1		aqueous buffer	pH 6.2	0.23 µg/mL
CC(C)CC(=O)N1CCC[C@H](COc2cccc3c2C(N)=NS(=O)(=O)N3)C1		ethanol		1230 µM
Brc1ccccc1CNc1nc(NCc2ccccc2)c2ccccc2n1		aqueous buffer	pH 7.4	0.14 µg/mL
NCCNc1nc2cc(Cl)ccc2n1Cc1ccccc1	shake flask	aqueous buffer	20 h, pH 6.5, 25 °C	≥ 200 µM
CCCCCCCCCCCCN1CCCC1=O		PBS	48 h, pH 7.4, 25 °C	21 µM
CC(C)(C)n1nc(-c2cnc3cc(OCC4CC4)ccc3c2)c(C(N)=O)c1N		PBS	pH 6.5, 25 °C	26.8 µM
O=C(O)c1ccc(-c2nnc(-c3ncccn3)nn2)cc1		water		≤ 200 µM
CCCn1nc(C(=O)N2CCCCC2)c2c1CCC(NCCN1CCCCC1)C2 (centres unmarked)		PBS	16 h, pH 7.4	1740 µM
COc1cccc(OC)c1-c1cc(C(=O)N[C@@H](CC(C)C)C(=O)O)nn1-c1ccnc2cc(Cl)ccc12		aqueous buffer	pH 7.4	> 155 µg/mL
Cc1nccn1CC1CCc2c(c3ccccc3n2C)C1=O (centres unmarked)		PBS	24 h, pH 7.4, 25 °C	93 µM
CCOc1ccc2cc(-c3nn(CC(C)(C)CO)c(N)c3C(N)=O)ccc2n1		PBS	pH 6.5, 25 °C	> 100 µM
Cc1cc2[nH]c(-c3cc(F)cc(F)c3)nc2c(N2CCC(CN3CCN(C)CC3)CC2)n1	shake flask	aqueous buffer	pH 6.5	> 200 µM
CCc1ccccc1-n1nc(C)c(C(=O)Nc2ccc3ccccc3n2)c1C	HPLC	PBS	6 h, pH 7.4	5.9 µg/mL
OCCOc1cccc2c(NCc3ccccc3)nc(N3CCOc4ccccc43)nc12		aqueous buffer	pH 7.4	0.43 µg/mL
Cc1cc(Nc2ccc(Cl)cc2)n2nc(C(C)C)nc2n1	nephelometry	aqueous buffer	pH 6.5	83 to 170 µM
NCCCNc1nc2cc(Br)ccc2n1Cc1ccccc1	shake flask	aqueous buffer	20 h, pH 6.5, 25 °C	100 µM
COc1ccc2c(c1)c(CC(=O)O)c(C)n2C(=O)c1ccc(Cl)cc1		PBS	20 h, pH 7.4, 20 °C	246 µg/mL
CCOc1nc2nc(C)cc(Nc3ccc(C(F)(F)F)cc3)n2n1	nephelometry	aqueous buffer	pH 6.5	19 to 37 µM
O=C(/C=C/c1ccc(CN(CCO)CCc2c[nH]c3ccccc23)cc1)NO	HPLC	water	48 h, pH 6, 25 °C	8 µg/mL
CN1CCN(C(=O)C2CCN(c3nccc4[nH]c(-c5ccc(F)c(F)c5)nc34)CC2)CC1	shake flask	aqueous buffer	pH 6.5	> 200 µM
Cc1ccc(Nc2nc(NCc3ccccc3)c3ccccc3n2)cc1F		aqueous buffer	pH 5	0.13 µg/mL
COCc1nn(Cc2ccc(Cn3ccccc3=O)cc2)cc1C(=O)NCc1c(F)ccc(OC)c1F		FaSSIF	4 h, pH 6.5	9 µg/mL
